This passage reports Activity results from ChEMBL document CHEMBL2086287, “An efficient one-pot synthesis and photoinduced DNA cleavage studies of 2-chloro-3-(5-aryl-4,5-dihydroisoxazol-3-yl)quinolines” (Bioorg Med Chem Lett, 2012).

The structures appear in SMILES notation.

The test system of experiment [1] is Nucleic Acid. Kind of experiment: Induction of Escherichia coli pUC19 DNA cleavage assessed as conversion of supercoiled DNA to nicked form of DNA at 40 uM […] by ethidium bromide staining. In kind it is nucleic-acid assay. In a few lines: (§1)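 pUC-19 plasmid DNA photolysed at 365 nm for 2 h in 1:9 DMSO:Tris buffer ([…], pH 7.2) with test compound at 40–80 μM, 37 °C. A control lane without compound and dark-incubated samples were run alongside. Cleavage read by gel separation as the percentage of supercoiled (Form I) DNA converted to nicked (Form II) and linear (Form III) forms.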

Experiment [2] relates to Nucleic Acid. Kind of experiment: Induction of Escherichia coli pUC19 DNA cleavage assessed as conversion of supercoiled DNA to nicked form of DNA at 60 uM treated after 2 hrs before UV-vis irradiation measured after 1 hr by ethidium bromide staining. The format is nucleic-acid assay. In a few lines:
as §1

Experiment [3] concerns Nucleic Acid. Kind of experiment: Induction of Escherichia coli pUC19 DNA cleavage assessed as conversion of supercoiled form of DNA to nicked and linear form of DNA at 80 uM treated after 2 hrs before UV-vis irradiation measured after 1 hr by ethidium bromide staining.

Take `COc1ccc(C2=NOC(c3cc4ccccc4nc3Cl)C2)cc1` (stereo unspecified): the Activity in experiment [1] turned out to be 20%; in experiment [2], 50%; in experiment [3], 85%.

As to `Oc1ccc(C2=NOC(c3cc4ccccc4nc3Cl)C2)cc1` (stereo unspecified), the Activity in experiment [1] was determined as 20%; in experiment [2], 50%; in experiment [3], 85%.

On to `Clc1ccc(C2=NOC(c3cc4ccccc4nc3Cl)C2)cc1` (stereo unspecified), for which the Activity in experiment [1] worked out at 20%; in experiment [2], 50%; in experiment [3] it was 85%.

With `Clc1nc2ccccc2cc1C1CC(c2ccccc2)=NO1` (stereo unspecified), the values for the Activity in experiment [1], in experiment [2] and in experiment [3] were 20%, 50% and 85%, respectively.

Consider `Clc1nc2ccccc2cc1C1CC(c2ccc(Br)cc2)=NO1` (stereo unspecified), for which the Activity in experiment [1] was found to be 20%; in experiment [2], 50%; in experiment [3] it was 85%.

On to `O=[N+]([O-])c1ccc(C2=NOC(c3cc4ccccc4nc3Cl)C2)cc1` (stereo unspecified), for which the Activity in experiment [1] was 20%; in experiment [2], 50%; in experiment [3], 85%.

For the molecule `Cc1ccc(C2=NOC(c3cc4ccccc4nc3Cl)C2)cc1` (stereo unspecified), the Activity in experiment [1] was 20%; in experiment [2] it was 50%; in experiment [3], 85%.
